Bioassay records deposited in PubChem by Sanford-Burnham Center for Chemical Genomics.
An excerpt weighted towards active compounds, which were near 1.5% of everything screened.
EBI2 antag = EBI2 receptor antagonists, beta-arrestin recruitment, primary screen, cell-based, luminescence, 7a,25-OHC stimulation, uHTS; hit rate 0.81% among 360,000; AID 651636, 2012; inhibition, % at 5 µM; 7a,25-OHC stimulated; G-protein coupled receptor 183 (Homo sapiens), P32249; in the data active means inhibition above about 38%;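 further: enzyme fragment complementation signal reports receptor beta-arrestin coupling in cells; 0% = agonist plus DMSO wells and 100% = wells without agonist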
CCR6 antag = CCR6 receptor antagonists, primary screen, cell-based, CHO-K1, luminescence, beta-arrestin, uHTS; C-C chemokine receptor type 6 (Homo sapiens), P51684; CHO-K1 CCR6 PathHunter beta-arrestin, CCL20-stimulated; inhibition, % at 20 µM; hit rate 0.49% among 340,000; AID 493098, 2011;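 active means compounds whose inhibition of the agonist-driven luminescence signal at 20 µM reaches about 50%, limit read from the data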;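 further: cells stimulated with CCL20 at 14 nM final; plate controls were DMSO with CCL20 for no effect and DMSO without agonist for full effect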
APJ antagonist = antagonists of human apelin receptor APJ, primary screen, CHO-K1 cells, beta-arrestin complementation, luminescence. inhibition, % at 20 µM. P35414. hit rate 0.32% among 330,000. AID 2521, 2010;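 active means inhibition above about 40% at 20 µM, limit read from the data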;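 further: cells challenged with 10 nM apelin-13 agonist together with compound; plate controls were apelin-13 plus DMSO wells for no effect and DMSO wells lacking apelin-13 for full effect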
Target sequence (P35414 whole entry, looked up): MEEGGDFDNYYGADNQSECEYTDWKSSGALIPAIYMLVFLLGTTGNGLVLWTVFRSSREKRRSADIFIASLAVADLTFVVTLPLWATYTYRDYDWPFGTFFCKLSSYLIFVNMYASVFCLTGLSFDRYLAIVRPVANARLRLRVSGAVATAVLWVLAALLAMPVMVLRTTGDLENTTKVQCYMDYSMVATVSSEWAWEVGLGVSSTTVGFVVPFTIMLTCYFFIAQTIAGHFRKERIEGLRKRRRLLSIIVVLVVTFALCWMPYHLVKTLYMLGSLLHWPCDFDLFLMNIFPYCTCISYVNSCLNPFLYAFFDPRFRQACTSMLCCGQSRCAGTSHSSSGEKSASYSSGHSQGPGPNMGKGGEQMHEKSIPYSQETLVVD
APJ agonist = agonists of human apelin receptor APJ, primary screen, CHO-K1 cells, PathHunter beta-arrestin, luminescence; P35414; activation, % at 20 µM; 0% DMSO wells, 100% apelin; hit rate 0.11% among 330,000;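 active means activation more than six SD over the plate average, tested at 20 µM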;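 further: 0% = DMSO alone and 100% = apelin-13 at 10 nM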
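Assay system – PathHunter CHO-K1 APJ (AGTRL-1) beta-arrestin reporter cells · Compound – one dose, 20 µM compound, 1% DMSO · Timing – compound 90 min 25 °C, reagent 1 h · Measured by – luminescence from split beta-galactosidase complementation, Galacton Star/Emerald II substrate · Measure – beta-arrestin recruitment to APJ as agonist activity, luminescent signal · Benchmarks – DMSO vs Apelin-13 10 nM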
CXCR6 block = CXCR6 receptor inhibitors, primary screen, cell-based, beta-arrestin, luminescence, CHO-K1 PathHunter, 1536-well; inhibition, % at 20 µM; hit rate 0.36% among 360,000; in the data active means inhibition above about 34%, passing the limit was not always enough;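 further: antagonist mode with CXCL16 agonist at 10 nM final; 0% = 10 nM CXCL16 with DMSO and 100% = unstimulated wells without agonist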
Starred values were filed as active, the others as inactive.

For Cc1ncc([N+](=O)[O-])n1S(=O)(=O)c1ccc2c(c1)OCCO2 the results were EBI2 antag 1, CCR6 antag 6 and CXCR6 block -2.
`O=C(NNC(=S)Nc1ccccc1)c1ccncc1` gave EBI2 antag -3, CCR6 antag 6, APJ antagonist -5, APJ agonist -4 and CXCR6 block -3.
`CCN1/C(=C/c2cc[n+](C)cc2)C=Cc2cc(C)ccc21` gave EBI2 antag -8, CCR6 antag 57* and CXCR6 block 32.
For CCN1C/C(=C\c2cccc([N+](=O)[O-])c2)C(=O)/C(=C/c2cccc([N+](=O)[O-])c2)C1 the results were EBI2 antag 40, CCR6 antag 73* and CXCR6 block 31.
`COc1ccc(CN2C(=O)c3ccccc3C2c2nnnn2C(C)C)cc1OC` (stereo not given) gave EBI2 antag 0 and CXCR6 block -1.
`O=C1C=CC(=O)c2c(O)c(N3CCN(CCOCCO)CC3)c(Br)c(O)c21` gave EBI2 antag -23, CCR6 antag 112* and CXCR6 block 76*.
`COc1ccc(C(=O)/C=C/C(=O)N(CC(=O)NC2CCCCC2)Cc2cccs2)c(O)c1` gave EBI2 antag 25, CCR6 antag 92*, APJ antagonist 37, APJ agonist -3 and CXCR6 block 72*.
For Cc1ccc(-n2c(Cc3cccn3C)nnc2SCC(=O)Nc2ccc3c(c2)OCO3)cc1 the results were EBI2 antag 24, CCR6 antag -4, APJ antagonist -13, APJ agonist 0 and CXCR6 block -10.
Screening O=C(NC(c1ccc(Cl)cc1)c1cc(Cl)c2cccnc2c1O)c1cccnc1 (stereo not given) returned EBI2 antag 65*, CCR6 antag 35 and CXCR6 block 12.
O=C(Nc1nc(-c2cc(F)ccc2F)cs1)c1ccccn1 was read as EBI2 antag 27, CCR6 antag 65*, APJ antagonist 68*, APJ agonist -7 and CXCR6 block 41*.
Screening N#CC(=C1CCCC1)c1nc(-c2ccccc2O)cs1 returned EBI2 antag 65*, CCR6 antag 17, APJ antagonist -9, APJ agonist -3 and CXCR6 block 6.
For Fc1cccc(NC(=S)NNc2c3ccccc3nc3ccccc23)c1 the results were EBI2 antag -3, CCR6 antag 56* and CXCR6 block 38.
For C(=C\c1ccccc1)/CN1CCN(C(c2cc3ccccc3o2)c2nnnn2-c2ccc3c(c2)OCCO3)CC1 (stereo not given) the results were EBI2 antag 38 and CXCR6 block 11.
For O=C(c1cccc(Cl)c1)N(Cc1ccco1)C1CCS(=O)(=O)C1 (stereo not given) the results were EBI2 antag -2, CCR6 antag 12, APJ antagonist -5, APJ agonist -3 and CXCR6 block -5.
`CC1CC(C)CN(S(=O)(=O)N2CCCC(C(=O)NCc3ccccc3Cl)C2)C1` (stereo not given) gave EBI2 antag 5, CCR6 antag 56*, APJ antagonist 4, APJ agonist 4 and CXCR6 block 7.
For O=C(Cn1nc(C(F)F)cc1C(F)F)NNC(=S)Nc1ccc([N+](=O)[O-])cc1 the results were EBI2 antag 9, CCR6 antag 48, APJ antagonist 49*, APJ agonist -8 and CXCR6 block 24.
`O=C(NCCCN1CCOCC1)c1ccc2c(=O)n(Cc3ccc(Cl)cc3)c(=S)[nH]c2c1` gave EBI2 antag 15, CCR6 antag 25, APJ antagonist 14, APJ agonist -1 and CXCR6 block 12.
For Cc1ccc2ccc(C(Nc3cccc(C(F)(F)F)c3)c3cccnc3)c(O)c2n1 (stereo not given) the results were EBI2 antag 19, CCR6 antag 53*, APJ antagonist 21, APJ agonist -6 and CXCR6 block 40*.
`CCCSc1ncc(Cl)c(C(=O)Nc2ccc(S(=O)(=O)N3CC(C)OC(C)C3)cc2)n1` (stereo not given) gave EBI2 antag 16, CCR6 antag -15, APJ antagonist 23, APJ agonist -3 and CXCR6 block 15.
